TAAR1 agonist: agonists of human TAAR1 | 360,000 compounds, 0.99% hits | CHO RD-HGA16 TAAR1, Fluo-8 calcium fluorescence; vehicle wells 0%, saturating PEA agonist 100% | Q96RJ0 | activation, % at 3 µM;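 active means activation above the mean activation of all test compounds in the run plus 3 SD, cut at about 38% in these data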
Target sequence (Q96RJ0 whole entry, looked up): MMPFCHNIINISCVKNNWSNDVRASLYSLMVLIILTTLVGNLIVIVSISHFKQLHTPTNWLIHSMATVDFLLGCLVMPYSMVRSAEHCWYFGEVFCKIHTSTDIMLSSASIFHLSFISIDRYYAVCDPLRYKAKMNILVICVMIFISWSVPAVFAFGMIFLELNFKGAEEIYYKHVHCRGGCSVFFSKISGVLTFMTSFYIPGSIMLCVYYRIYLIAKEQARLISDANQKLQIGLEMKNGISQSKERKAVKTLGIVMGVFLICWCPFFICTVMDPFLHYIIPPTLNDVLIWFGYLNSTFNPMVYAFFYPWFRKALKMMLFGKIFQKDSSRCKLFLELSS
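test system = CHO RD-HGA16 cells carrying human TAAR1 plus Gα16 | schedule = 17-24 h seeding, 75 min 37 °C dye, 30 min RT | compound dosing = 3 µM single concentration | control set = DMSO and PEA EC100 | replicates = n 1 | signal = Fluo-8 fluorescence, 5 s baseline then 140 s kinetic read | measure = percent activation vs PEA EC100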
TAAR1 antagonist: human TAAR1 antagonism; Q96RJ0; CHO RD-HGA16 TAAR1, Fluo-8 calcium fluorescence, antagonist; inhibition, % at 3 µM; 360,000 compounds, 1.5% hits;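 active means inhibition above a per-plate cutoff, the mean inhibition of test compounds on that plate plus 3 SD, cut at about 49% in these data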;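 further: 0% = DMSO plus EC80 beta-PEA response and 100% = DMSO alone without agonist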
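Test system – hTAAR1-expressing CHO RD-HGA16 cells, Gα16-coupled · Reagent – β-PEA at EC80 concentration, post-compound challenge · Compound dosing – 3 µM, single point · Timing – 140 s kinetic read after compound, 140 s after agonist · Detection – Fluo-8 intracellular calcium dye fluorescence, real-time kinetic reads · Control set – DMSO and EC80 PEA controls · Repeats – n of 1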
HCV NS3 hel inh: HCV NS3 helicase inhibition | NS3 helicase DNA unwinding, Cy5 molecular beacon fluorescence | inhibition, % at 10.9 µM | 290,000 compounds, 0.56% hits | AID 1800;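 active means inhibition above the mean of all tested compounds plus 3 SD, set per campaign, cut at about 35% in these data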;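 further: 0% = DMSO wells and 100% = thioflavine S control wells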
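assay system = NS3 helicase fragment of HCV | buffer or medium = MOPS pH 6.5, MgCl2, DTT, Tween20, BSA | timing = 60 min unwinding reaction at 25 °C after ATP addition | signal = Cy5 beacon fluorescence read at start and 1 h | read-out basis = % inhibition of unwinding | control set = low DMSO, high thioflavine S at 110 µM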
rCAG binder: binds r(CAG) RNA repeats; AID 651821; r(CAG) RNA repeat, TO-PRO-1 dye displacement fluorescence; inhibition, % at 3 µM; 370,000 compounds, 1.3% hits;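 active means inhibition above the plate cutoff, the mean of all test compounds on that plate plus 3 SD, cut at about 35% in these data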;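 further: 0% = DMSO alone and 100% = 100 µM mitoxantrone as full dye displacement; higher means more dye released from RNA so lower well fluorescence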
core dimer inh: HCV core protein dimerization inhibition. 300,000 compounds, 0.33% hits. TR-FRET GST/Flag-core106 dimerization, 1536-well. inhibition, % at 5 µM;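 active means inhibition above the mean of all tested compounds plus 3 SD, set per screening campaign, cut at about 45% in these data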
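Material: Tagged HCV core106 pair (GST and Flag) | Amount: GST-core106 13.5 nM, Flag-core106 17 nM | Medium: KF-containing HEPES buffer, pH 7.45, DTT, CHAPS, BSA | Reagent: Eu donor and XL665 acceptor anti-tag antibodies | Schedule: 4 h at 22.5 °C | Technique: Time-resolved FRET, ex 340 nm, em 617 and 671 nm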
* hit, by the source's call; / = no result shown. The list is not random: actives were taken first. Their share in the collection is about 3.7%.

SMILES | TAAR1 agonist | TAAR1 antagonist | HCV NS3 hel inh | rCAG binder | core dimer inh
O=C1NC(Cc2ccc(O)cc2)c2nc3ccc(F)cc3c(=O)n2-c2cc3ccccc3cc21 (stereo not drawn) | 7.7 | 50.3* | / | 13.4 | /
CN(CC#Cc1ccccc1)C(N)=NC(=O)/C=C/c1ccccc1 | / | / | / | -0.2 | /
Cc1oc(C)c2c(=O)ccc3c(c12)OC(N)=C(C#N)C3c1ccccc1 (stereo not drawn) | 16.9 | 2.1 | 28.7 | 18.9 | 16.4
O=C(Nc1nnc(SCc2ccc(F)cc2)s1)C1CC(=O)N(c2ccc3c(c2)OCCO3)C1 (stereo not drawn) | 37.9* | -4.1 | -1.9 | 5.1 | 15.7
C#CCCN([C@@H](CC(C)C)C(=O)OC)S(=O)(=O)c1ccc(F)cc1Br | / | / | / | -3.2 | /
Cc1cc(C)cc(OCC(C)CN2CCC(C(O)(c3ccccc3)c3ccccc3)CC2)c1 (stereo not drawn) | / | / | / | 2.8 | /
O=C(/C=C/c1ccc(F)cc1)NC(=S)Nc1ccccc1O | 13.1 | 29.9 | 3.0 | 5.3 | /
O=C1NC[C@H](c2ccccc2)OC(=O)[C@H](Cc2ccc(F)cc2)C/C=C\C[C@H]1CC(=O)N(CCO)Cc1ccccc1 | 38.2* | 81.5* | / | 5.1 | /
CCS(=O)(=O)c1ccc(-c2cccc(NC(=O)COc3ccc(Cl)cc3)c2)nn1 | 7.6 | 49.2* | 0.9 | 1.8 | 5.2
O=S1(=O)c2ccc(N3CCSCC3)cc2Oc2ccccc2CN1Cc1cn(Cc2cccc(F)c2)nn1 | / | / | / | 14.8 | /
O=C(Nc1nccs1)c1cc(-c2ccncc2)nc2ccccc12 | 8.6 | 22.7 | 13.2 | 8.8 | 56.4*
O=C(O)c1cccc2cccc(-c3c4ccc(=O)c(O)c-4oc4c(O)c(O)ccc34)c12 | 0.4 | -12.2 | / | 91.8* | /
CCCC(=O)N1CCC[C@]2(CC[C@H](CCC(=O)OCC)O2)C1 | / | / | / | 1.6 | /
COc1ccc(S[C@]2(C(=O)N(C)C)CC(=O)N[C@@H]2c2ccc(OC)cc2)cc1 | / | / | / | 5.5 | /
Cc1ccc(NS(=O)(=O)c2ccccc2)c([N+](=O)[O-])c1 | -1.4 | 4.7 | / | 3.0 | /
CCc1ccccc1NC(=O)c1cc(C)nn1-c1ccccc1 | / | / | / | -1.5 | /
O=C(c1cccc(-n2cccc2)c1)N1CCN(S(=O)(=O)c2ccccc2)CC1 | 4.8 | 9.2 | / | 18.2 | 65.2*
COc1ccc(-n2ncc3c(N4CCN(c5cc(C)ccc5C)CC4)ncnc32)cc1 | -2.6 | 103.0* | -0.6 | 1.4 | 8.5
COC(=O)[C@@H](NC(=O)NCc1cccs1)C(C)C | 9.7 | 2.8 | -8.3 | -0.1 | -0.3
O=C1C(Cc2ccccc2)Nc2ncnc(N3CCc4ccccc4C3)c2N1Cc1ccc(Cl)cc1 (stereo not drawn) | / | / | / | / | 25.0
Cc1cccc(N2CCN(C(=O)c3ccc4c(c3)NC(=O)C(CSCc3ccc(F)cc3)N4)CC2C)c1 (stereo not drawn) | / | / | 20.2 | / | 63.9*
CCn1c(SCC(=O)Nc2ccccc2-c2ccccc2)nnc1-c1ccc(C)cc1 | / | / | / | 5.3 | /
O=C(CCc1ccccc1)N[C@H]1[C@@H](OC(=O)c2ccco2)CCC[C@]12C(=O)N(Cc1ccccc1)c1ccccc12 | / | / | / | 4.4 | /
COc1cc(N2Cc3ccccc3C2)ccc1C=O | -1.2 | 6.6 | 2.2 | 16.3 | 46.2*
CSC1=NSC2=NC(=O)/C(=C/c3coc4ccc(O)cc4c3=O)C(=N)N12 | 411.8* | 108.8* | 32.0 | -189.9 | 20.9
SMILES | TAAR1 agonist | TAAR1 antagonist | HCV NS3 hel inh | rCAG binder | core dimer inh
CCOc1ccc(-n2c(COc3ccc(C)cc3)nnc2SCC(=O)c2ccc3ccccc3c2)cc1 | / | / | / | 7.3 | /
Cc1cc(/C=N/NC(N)=S)c(O)c(/C=N/NC(N)=S)c1 | 49.7* | 8.9 | 2.4 | -442.4 | -4.1
Cc1cccc(C)c1NC(=O)CSc1nnc(-c2ccco2)c(-c2ccco2)n1 | / | / | 35.5 | / | 72.2*
O=C(CCSCCC(=O)NN=Cc1ccccc1O)NN=Cc1ccccc1O | 43.6* | 48.0 | / | 4.6 | /
C=CCC[C@@H](Cc1ccc(F)cc1)C(=O)OC[C@@H]1CCCN1C(=O)[C@@H](CC=C)CC(=O)N(CCO)Cc1ccccc1 | 11.9 | 57.4* | / | -8.2 | /
CCNC(=S)Nc1cccc([N+](=O)[O-])c1 | / | / | 5.3 | / | -6.2
CCc1cc2c(N3CCN(c4ccccc4)CC3)ncnc2s1 | 8.1 | 66.0* | -7.6 | -5.2 | 7.0
Cc1cccc(C2C3=C(Nc4[nH]n(-c5ccccc5)c(=O)c42)c2ccccc2C3=O)c1 (stereo not drawn) | 2.5 | -12.3 | 24.1 | 68.1* | /
N#CC1(c2ccccc2)CCC(NCCc2ccccc2)CC1 (stereo not drawn) | 40.7* | 8.6 | -35.0 | 2.3 | 0.2
Nc1ccc(Oc2ccc(N)c([N+](=O)[O-])c2)cc1[N+](=O)[O-] | 10.0 | -10.0 | / | 4.8 | /
CCOC(=O)Cc1csc(NC(=O)/C=C/c2ccc(Br)o2)n1 | 8.8 | 48.6* | 18.2 | 0.7 | -9.1
COc1cccc(-c2cc(C(=O)N3CCN(S(=O)(=O)c4ccc(Br)cc4)CC3)[nH]n2)c1 | 7.3 | 44.0 | 15.6 | 0.5 | 16.3
C=CC(=O)NCC1OCCc2ccccc21 (stereo not drawn) | 6.0 | 2.4 | -17.9 | -1.9 | 0.8
Cc1ccc(NS(=O)(=O)c2ccc3[nH]c(=O)c(=O)[nH]c3c2)cc1Cl | 1.8 | 15.9 | -16.8 | 13.2 | 2.7
C=CCn1c(O)c(N=NC(=O)CNC(=O)/C=C/c2ccco2)c2ccccc21 | 0.8 | -0.4 | 10.7 | 14.6 | 49.0*
Cc1[nH]c2ccccc2c1C(=O)C(=O)NCCc1c[nH]c2ccccc12 | 45.3* | 75.1* | -5.0 | 7.4 | -3.2
COC(=O)NNC(=O)c1ccc(Cl)cc1Cl | 6.0 | -23.0 | -0.4 | 4.0 | 1.4
CCc1ccc(OCC(=O)NNC(=S)NC(=O)C2CC2)c(Br)c1 | 40.0* | 9.3 | 3.0 | 15.6 | /
COC(=O)c1cc(S(=O)(=O)NCC2CCN(C(=O)C(=O)c3cc4ccccc4o3)CC2)cs1 | 1.2 | -9.4 | / | 4.6 | /
O=C(/C=C(\Nc1cccc(Cl)c1F)c1ccccc1)c1ccccc1 | -1.7 | 19.2 | / | 6.4 | /
CCC(=O)OC1(C)C(=O)C=C2C=C(CCCC(=O)OC)OC=C2C1=O (stereo not drawn) | 1.1 | 5.4 | / | 19.3 | 53.3*
CC(C)Cc1ccc(CN2C(C)C(=O)N(Cc3cn(Cc4ccco4)nn3)CCS2(=O)=O)cc1 (stereo not drawn) | -1.8 | -7.3 | / | 50.6* | /

Screens (PubChem)
